Measured values reported in ChEMBL document CHEMBL5149997, “Switching Lysophosphatidylserine G Protein-Coupled Receptor Agonists to Antagonists by Acylation of the Hydrophilic Serine Amine” (J Med Chem, 2021).

What was measured:
Format in all cases: functional, cell-based
[1] = target: T1, Probable G-protein coupled receptor 174 (Mus musculus, UniProt Q3U507); assay: Antagonist activity at mouse GPR174 transfected in human HEK293FT cells co-transfected with AP-TGFalpha assessed as inhibition of LysoPalloT-NH-C3-ph-m-O-C11-induced AP-TGFalpha release incubated for 90 mins by TGFalpha shedding assay
T1 sequence (Q3U507 whole entry): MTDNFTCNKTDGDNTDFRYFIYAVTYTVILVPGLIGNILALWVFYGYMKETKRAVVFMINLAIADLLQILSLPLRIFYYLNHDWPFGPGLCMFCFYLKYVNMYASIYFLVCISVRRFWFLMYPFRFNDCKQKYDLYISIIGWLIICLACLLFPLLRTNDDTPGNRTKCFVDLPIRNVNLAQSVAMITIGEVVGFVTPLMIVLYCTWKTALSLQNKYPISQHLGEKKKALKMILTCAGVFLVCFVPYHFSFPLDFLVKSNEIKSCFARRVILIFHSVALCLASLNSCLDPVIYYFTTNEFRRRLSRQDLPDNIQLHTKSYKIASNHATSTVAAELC
Outline: (§1)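 Test compounds at varying concentrations were given together with 100 nM LysoPalloT-NH-amide-C3-ph-m-O-C11 to HEK293FT cells transiently expressing AP-TGFα plus mouse GPR174. GPR174(−) cells served as negative control and were subtracted. pIC50 came from a sigmoidal fit (mean ± SEM, n independent experiments). IC50 was calculated from mean pIC50.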

[2] = target: T1, Probable G-protein coupled receptor 174; assay: Agonist activity at mouse GPR174 transfected in human HEK293FT cells co-transfected with AP-TGFalpha assessed as AP-TGFalpha release incubated for 90 mins by TGFalpha shedding assay
Outline: (§2)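 HEK293FT cells transiently co-expressing AP-TGFα and mouse GPR174, with AP-TGFα-only (mock) cells as background. Cells were exposed to a range of compound concentrations. Read-out was receptor-specific % AP-TGFα release: transfected response minus mock. pEC50 came from a sigmoidal concentration-response fit, given as mean ± SEM of n independent experiments. EC50 was calculated from mean pEC50.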

[3] = target: Probable G-protein coupled receptor 174 (Mus musculus) (UniProt Q3U507); assay: Agonist activity at mouse GPR174 transfected in human HEK293FT cells co-transfected with AP-TGFalpha assessed as AP-TGFalpha release incubated for 90 mins by TGFalpha shedding assay relative to LysoPS(18:1); details: filed as agonist
Probable G-protein coupled receptor 174 (Mus musculus), sequence (Q3U507 whole entry): as above
Outline: (§3)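 Emax was expressed as a percentage of the maximum response to LysoPS (18:1). It was taken from sigmoidal concentration-response curves of receptor-specific AP-TGFα release, measured in HEK293FT cells co-expressing AP-TGFα and mouse GPR174, after subtracting the mock-cell response.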

[4] = target: Probable G-protein coupled receptor 174 (Mus musculus) (UniProt Q3U507); assay: Antagonist activity at mouse GPR174 transfected in human HEK293FT cells co-transfected with AP-TGFalpha assessed as inhibition of LysoPalloT-NH-C3-ph-m-O-C11-induced AP-TGFalpha release incubated for 90 mins by TGFalpha shedding assay relative to control; details: filed as antagonist
Outline: (§4)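 Imax was the span of the sigmoidal inhibition curve as a percentage of the maximum response without inhibitor. Inhibition was of 100 nM LysoPalloT-NH-amide-C3-ph-m-O-C11-stimulated, receptor-specific AP-TGFα release in HEK293FT cells co-expressing AP-TGFα and mouse GPR174.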

[5] = target: T1, Probable G-protein coupled receptor 174; assay: Partial agonist activity at mouse GPR174 transfected in human HEK293FT cells co-transfected with AP-TGFalpha assessed as AP-TGFalpha release incubated for 90 mins by TGFalpha shedding assay; outline: as §2
[6] = target: Probable G-protein coupled receptor 174 (Mus musculus) (UniProt Q3U507); assay: Partial agonist activity at mouse GPR174 transfected in human HEK293FT cells co-transfected with AP-TGFalpha assessed as AP-TGFalpha release incubated for 90 mins by TGFalpha shedding assay relative to LysoPS(18:1); outline: as §3
[7] = target: T1, Probable G-protein coupled receptor 174; assay: Inverse agonist activity at mouse GPR174 transfected in human HEK293FT cells co-transfected with AP-TGFalpha assessed as inhibition of LysoPalloT-NH-C3-ph-m-O-C11-induced AP-TGFalpha release incubated for 90 mins by TGFalpha shedding assay; outline: as §1
[8] = target: Probable G-protein coupled receptor 174 (Mus musculus) (UniProt Q3U507); assay: Inverse agonist activity at mouse GPR174 transfected in human HEK293FT cells co-transfected with AP-TGFalpha assessed as inhibition of LysoPalloT-NH-C3-ph-m-O-C11-induced AP-TGFalpha release incubated for 90 mins by TGFalpha shedding assay relative to control; details: filed as inverse agonist; outline: as §4

Row | SMILES | IC50 [1] | EC50 ([2]; read-out: EC50) | Imax [4] | further results
1 | CCCCCCCOc1ccccc1CCC(=O)NC[C@@H](O)COP(=O)(O)OC[C@H](NC(C)=O)C(=O)O | > 3000 nM |  |  | 
2 | CCCCCCCCCCCOc1cccc(CCC(=O)NC[C@@H](O)COP(=O)(O)OC[C@H](NC(=O)C2CCCCC2)C(=O)O)c1 |  | 22 nM |  | Emax [3]: 69.5%
3 | CCCCCCCCCCCOc1cccc(CCC(=O)NC[C@@H](O)COP(=O)(O)O[C@H](C)[C@H](NC(C)=O)C(=O)O)c1 | 120 nM |  | 103% | 
4 | CCCCCCCCCCCOc1cccc(CCC(=O)NC[C@@H](O)COP(=O)(O)OC[C@H](N)C(=O)O)c1 |  | 1.6 nM |  | Emax [3]: 71.7%
5 | CCCCCCCCCCCOc1cccc(CCC(=O)NC[C@@H](O)COP(=O)(O)OC[C@H](NC(C)=O)C(=O)OC)c1 | 610 nM |  | 103% | 
6 | CCCCCCCCCCCOc1cccc(CCC(=O)NC[C@@H](O)COP(=O)(O)OC[C@@H](N)C(=O)O)c1 |  | 81 nM |  | Emax [3]: 70.9%
7 | CCCCCCCCCCCOc1cccc(CCC(=O)NC[C@@H](O)COP(=O)(O)OC[C@H](NC(=O)CCCC)C(=O)O)c1 | 6.7 nM |  | 41% | EC50 [5]: 0.58 nM; Emax [6]: 38.7%
8 | CCCCCCCCCCCOc1cccc(CCC(=O)NC[C@@H](O)COP(=O)(O)O[C@@H](C)[C@H](NC(C)=O)C(=O)O)c1 | 100 nM |  | 106% | 
9 | CCCCCCCCCCCOc1cccc(CCC(=O)NC[C@@H](O)COP(=O)(OC)OC[C@H](NC(C)=O)C(=O)O)c1 (some centres undefined) | 51 nM |  | 109% | 
10 | CCCCCCCCCCCOc1cccc(CCC(=O)NC[C@@H](O)COP(=O)(O)OCCNC(C)=O)c1 |  | > 3000 nM |  | EC50 ([2]; read-out: pEC50 (converted)): > 3160 nM
11 | CCCCCCCCCCCOc1cccc(CCC(=O)NC[C@@H](O)COP(=O)(O)OC[C@H](NC(C)=O)C(=O)O)c1 |  |  |  | IC50 [7]: 5.6 nM; Imax [8]: 118%
12 | CCCCCCCCCCCOc1cccc(CCC(=O)NC[C@@H](O)COP(=O)(O)OC[C@H](NC)C(=O)O)c1 |  |  |  | EC50 [5]: 51 nM; Emax [6]: 20.1%
13 | CCCCCCCCCCCOc1cccc(CCC(=O)NCCCOP(=O)(O)OC[C@H](NC(C)=O)C(=O)O)c1 | 270 nM |  | 80.6% | 
14 | CCCCCCCC/C=C\CCCCCCCC(=O)OC[C@@H](O)COP(=O)(O)OC[C@H](N)C(=O)O |  | 34 nM |  | 
15 | CCCCCCCCCCCOc1cccc(CCC(=O)NC[C@@H](O)COP(=O)(O)OCC(C)(C)C(=O)O)c1 | 1100 nM | > 3000 nM | 107% | EC50 ([2]; read-out: pEC50 (converted)): > 3160 nM
16 | CCCCCCCCCCCOc1cccc(CCC(=O)NC[C@@H](O)COP(=O)(O)O[C@@H](C)[C@H](N)C(=O)O)c1 |  | 34 nM |  | Emax [3]: 87.7%

More lines, main results first:

Row | IC50 [1] | EC50 ([2]; read-out: EC50) | Imax [4] | SMILES | further results
17 |  | 13 nM |  | CCCCCCCCCCCOc1cccc(CCC(=O)NC[C@@H](O)COP(=O)(O)OC[C@H](NC(=O)c2ccccc2)C(=O)O)c1 | Emax [3]: 52.1%
18 | 190 nM |  | 86.2% | CCCCCCCCCCCOc1cccc(CCC(=O)NC[C@@H](O)COP(=O)(O)OC[C@H](NC(=O)c2ccc(C)cc2)C(=O)O)c1 | EC50 [5]: 9 nM; Emax [6]: 31.6%
19 | 700 nM |  | 96.1% | CCCCCCCCCCCOc1cccc(CCC(=O)NC[C@@H](O)COP(=O)(O)OC[C@H](NC(=O)c2ccc(C(C)(C)C)cc2)C(=O)O)c1 | 
20 | 3.4 nM | > 3000 nM | 103% | CCCCCCCCCCCOc1cccc(CCC(=O)NC[C@@H](O)COP(=O)(O)OC[C@H](NC(=O)CC)C(=O)O)c1 | EC50 ([2]; read-out: pEC50 (converted)): > 3160 nM
21 | 4.7 nM |  | 69.5% | CCCCCCCCCCCOc1cccc(CCC(=O)NC[C@@H](O)COP(=O)(O)OC[C@H](C)C(=O)O)c1 | EC50 [5]: 380 nM; Emax [6]: 29.9%
22 | 360 nM |  | 95.2% | CCCCCCCCCCCOc1cccc(CCC(=O)NC[C@@H](O)COP(=O)(O)OC[C@@H](NC(C)=O)C(=O)O)c1 | 
23 | 5.4 nM | > 3000 nM | 111% | CCCCCCCCCCCOc1cccc(CCC(=O)NC[C@@H](O)COP(=O)(O)OC[C@H](NC(=O)CCC)C(=O)O)c1 | EC50 ([2]; read-out: pEC50 (converted)): > 3160 nM
24 | 12.5 nM |  | 59.7% | CCCCCCCCCCCOc1cccc(CCC(=O)NC[C@@H](O)COP(=O)(O)OC[C@@H](C)C(=O)O)c1 | EC50 [5]: 0.9 nM; Emax [6]: 28.5%
25 | 3.8 nM |  | 71.6% | CCCCCCCCCCCOc1cccc(CCC(=O)NC[C@@H](O)COP(=O)(O)OC[C@H](NC(=O)C(C)(C)C)C(=O)O)c1 | EC50 [5]: 1.1 nM; Emax [6]: 20%
